Experimental data reported in paper PMC6072253 (ACS Omega, 2018).
Values after ≈ are worked out from the molar mass of the structure shown. Values joined by “and” are separate entries in the source; they are usually repeats but may differ in a detail not shown here. Equal entries are not always repeated.

Key:
[1] = successive pKa of the acid itself; no reference given; cited from earlier work
[2] = in vitro dissolution under sink conditions; type: physicochemical
In short: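 Samples (1 mL) were taken at 15, 30, 60, 120, 240 and 360 min and replaced with fresh prewarmed medium. Samples were filtered (0.45 μm PVDF), diluted in methanol and quantified by HPLC. Runs were in triplicate. AUC0–t was obtained by the trapezoidal rule to the last time point.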

[3] = oral pharmacokinetics in BALB/c mice; type: in vivo; conditions: 50 mg/kg
In short: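 Male BALB/c mice aged 8–13 weeks received a single oral dose of 50 mg/kg in 1% v/v Tween 80 + 0.5% w/v sodium CMC. Retro-orbital blood was collected into K2EDTA (n = 3/time point) at 0.25–24 h. Plasma was prepared within 30 min and stored below −60 °C. Plasma was analysed by LC-MS/MS (LLOQ 5.05 ng/mL), and parameters were derived by noncompartmental analysis.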

Cdk-9/T1 = Cdk-9/T1 (Homo sapiens, UniProt P50750); assay: Cdk-9/T1 radioactive; type: biochemical; conditions: read-out: % inhibition (±SD) Cdk-9/T1, 500 nM
In short: (§1)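 Radioactive filter-binding kinase assay using 33P-ATP, run at an external kinase-profiling centre, with the test compound at 500 nM. Enzyme activity remaining was expressed as a percentage of control, and % inhibition was calculated as 100 − % enzyme activity.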

Cdk-9 = conditions: read-out: Cdk-9 IC50; cited from earlier work
[4] = moisture content by loss on drying; type: physicochemical; conditions: at the end of 6 months
[5] = solubility in reaction solvents for scale-up; type: physicochemical
[6] = thermodynamic equilibrium solubility in water; type: physicochemical; conditions: 25 °C, 24 h
In short: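 Excess solid was added to water, vortexed for 5 min, then shaken at 300 rpm and 25 °C for 24 h. After centrifugation (14 000 rpm, 10 min), the supernatant was quantified by reversed-phase C18 HPLC. Elution used a methanol/0.1% formic acid gradient with photodiode detection and a 37 °C column. Calibration covered 5–160 μg/mL.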

Cdk-2/A = Cdk-2/A (Homo sapiens, UniProt P24941); assay: Cdk-2/A radioactive; type: biochemical; conditions: read-out: % inhibition (±SD) Cdk-2/A, 500 nM
In short: as §1

Chain of Cdk-9/T1 (P50750 whole entry): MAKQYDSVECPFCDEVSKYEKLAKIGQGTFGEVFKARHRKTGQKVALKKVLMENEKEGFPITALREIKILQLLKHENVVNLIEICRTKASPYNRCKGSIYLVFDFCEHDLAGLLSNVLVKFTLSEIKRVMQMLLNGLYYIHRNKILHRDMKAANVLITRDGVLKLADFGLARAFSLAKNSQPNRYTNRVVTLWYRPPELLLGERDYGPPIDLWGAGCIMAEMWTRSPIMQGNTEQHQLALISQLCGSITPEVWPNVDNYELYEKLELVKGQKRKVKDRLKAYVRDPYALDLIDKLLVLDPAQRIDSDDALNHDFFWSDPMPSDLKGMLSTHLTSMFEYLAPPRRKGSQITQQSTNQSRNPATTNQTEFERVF
Chain of Cdk-9/T1 (O60563 whole entry partner): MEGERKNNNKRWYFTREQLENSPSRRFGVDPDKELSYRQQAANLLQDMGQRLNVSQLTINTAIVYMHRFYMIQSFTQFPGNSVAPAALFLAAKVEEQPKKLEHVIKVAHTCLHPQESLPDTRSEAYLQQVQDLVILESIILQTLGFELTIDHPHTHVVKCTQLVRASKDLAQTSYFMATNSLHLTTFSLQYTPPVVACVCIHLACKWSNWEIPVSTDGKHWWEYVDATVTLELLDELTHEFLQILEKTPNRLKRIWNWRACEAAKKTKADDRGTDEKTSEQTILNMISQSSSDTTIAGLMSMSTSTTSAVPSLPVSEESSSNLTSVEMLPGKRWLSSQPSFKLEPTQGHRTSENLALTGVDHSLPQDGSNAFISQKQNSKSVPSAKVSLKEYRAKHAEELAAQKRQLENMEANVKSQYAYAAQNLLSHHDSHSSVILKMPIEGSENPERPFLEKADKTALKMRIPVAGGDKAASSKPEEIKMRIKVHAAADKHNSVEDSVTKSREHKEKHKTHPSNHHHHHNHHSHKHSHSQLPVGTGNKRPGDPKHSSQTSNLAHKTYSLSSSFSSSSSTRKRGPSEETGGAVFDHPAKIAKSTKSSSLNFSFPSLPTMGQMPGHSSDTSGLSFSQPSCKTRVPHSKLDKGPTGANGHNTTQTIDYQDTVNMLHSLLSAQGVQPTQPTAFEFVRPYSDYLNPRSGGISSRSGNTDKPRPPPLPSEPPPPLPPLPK

Row | % drug dissolved in HCl buffer (pH 1.2) at 30 min ([2]; HCl buffer pH 1.2, 0.25% SLS, 30 min) [%] | AUC0–t (mean ± SEM), dissolution in HCl buffer (pH 1.2) ([2]; HCl buffer pH 1.2, 0.25% w/v SLS) [μg/mL min] | dissolution in phosphate buffer (pH 6.8) at the end of 60 min ([2]; phosphate buffer pH 6.8, 0.25% SLS, 60 min) [%] | AUC0–t (mean ± SEM), dissolution in phosphate buffer (pH 6.8) ([2]; phosphate buffer pH 6.8, 0.25% w/v SLS) [μg/mL min] | AUC0–t (mean ± SEM), dissolution in water ([2]; water, 0.25% w/v SLS) [µg·min/mL] | dissolution in water at the end of 120 min ([2]; water, 0.25% w/v SLS, 37 °C, 120 min) [% w/v] | T1/2 [3] [h] | AUC(0-t) ([3]; male, BALB/c, mouse, plasma, po, AUC0–t) [ng·h/mL] | Cmax ([3]; male, BALB/c, mouse, plasma, po, Cmax) [ng/mL] | Tmax ([3]; male, BALB/c, mouse, plasma, po, Tmax) [h] | inhibition at 0.5 µM (Cdk-9/T1) [%] | % moisture content [4] [% w/w] | solubility in methanol [5] [µg/mL] | solubility ([5]; methanol, solubility in methanol) [µg/mL] | thermodynamic equilibrium solubility in water [6] | inhibition at 0.5 µM (Cdk-2/A) [%] | Structure (SMILES) | pKa values of counterions [1] | IC50 (Cdk-9) [nM]
1 |  |  |  |  |  |  |  |  |  |  |  |  |  |  |  |  | O=C(O)CC(O)(CC(=O)O)C(=O)O [citric acid] | 3.73 | 
2 | 83 | 2102.46 ± 80.09 | 63 | 4898.69 ± 317.03 | 3557.23 ± 247.03 | 49 | 1.92 | 2570 | 656 | 1 | 94 ± 0.8 | 3.5 | 500 (≈ 1080 µM) | ~500 (≈ 1080 µM) | ~8.6 µg/mL and 8.61 ± 1.8 µg/mL | 90 ± 0.2 | CN1CC[C@H](c2c(O)cc(O)c3c(=O)cc(/C=C/c4c(Cl)cccc4Cl)oc23)[C@H](O)C1 [IIIM-290, 2-((E)-2,6-Dichlorostyryl)-5,7-dihydroxy-8-((3S,4R)-3-hydroxy-1-methylpiperidin-4-yl)-4H-chromen-4-one] |  | 1.9
3 |  |  |  |  |  |  |  |  |  |  |  |  |  |  |  |  | Nc1ccc(C(=O)O)cc1 [4-aminobenzoic acid] | 2.38 | 
